Measurements taken from ChEMBL document CHEMBL1122519, “Bispyridinamines: a new class of topical antimicrobial agents as inhibitors of dental plaque” (1984).

Key:
Staphylococcus aureus [1] = test: Minimum antimicrobial inhibitory concentration against Staphylococcus aureus; type: functional
Procedure, shortened: (§1)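 Serial twofold tube dilution in tryptose phosphate broth. Each compound was prepared as a 1000 μg/mL aqueous stock and diluted in double-strength broth, then 2×10^5 cells were added. Tubes were incubated aerobically at 37 °C for 24 h. The MIC was taken as the lowest concentration with no visible growth.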

Klebsiella pneumoniae = test: Minimum inhibitory concentration against Klebsiella pneumonia 39645; type: functional; procedure, shortened: as §1
Escherichia coli [2] = test: Antimicrobial minimum inhibitory concentration against Escherichia coli 100/B22; type: functional; procedure, shortened: as §1
Proteus mirabilis [3] = test: Minimum antimicrobial inhibitory concentration against Proteus mirabilis MGH-1; type: functional; procedure, shortened: as §1
Escherichia coli [4] = test: Minimum inhibitory concentration against Escherichia coli (Vogel); type: functional; procedure, shortened: as §1
[5] = Compound is evaluated for stain index; type: functional
Procedure, shortened: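 Ratio of the minimum concentration staining a plaque-free ceramic hydroxylapatite plate to the minimum plaque-inhibiting concentration, both run under the same conditions. Plates got two 1-min soaks (0.1–0.001%), each followed by air-drying, then a water rinse. They were then held 24 h anaerobically at 37 °C in sucrose beef-extract medium, with or without S. mutans OMZ-61, repeated once. Staining was 1-min 1% FD&C Red No. 3, scored visually.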

Escherichia coli [6] = test: Antimicrobial minimum inhibitory concentration against Escherichia coli AB1932-1; type: functional; procedure, shortened: as §1
Streptococcus mutans [7] = test: Compound is evaluated for minimal bactericidal concentration against plaque formation for Streptococcus mutans; type: functional, organism-based
Procedure, shortened: (§2)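 Preformed in vitro plaques of S. mutans NCTC 10449 or A. viscosus M-100 were grown on ceramic hydroxylapatite under anaerobic conditions at 37 °C in sucrose-supplemented medium. Plaques were immersed for 30 min at 37 °C in compound at 0.3–20 mM, rinsed, and moved to broth containing bromocresol purple. Kill was judged by no acid production, no turbidity increase and no growth on plating at 48 h. Plaques were run in quadruplicate.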

Actinomyces viscosus = test: Compound is evaluated for minimal bactericidal concentration against plaque formation for Actinomyces viscosus; type: functional, organism-based; procedure, shortened: as §2
Streptococcus mutans [8] = test: Minimum plaque inhibitory concentration using a standard test organism, Streptococcus mutans OMZ-61; type: functional, organism-based
Procedure, shortened: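 Ceramic hydroxylapatite plates were soaked twice for 1 min each in compound at […] (aqueous), air-dried and rinsed, then hung in sucrose beef-extract medium (pH 7.0) inoculated with late-log S. mutans OMZ-61. Incubation was anaerobic at 37 °C for 24 h, and treatment plus reinoculation were repeated for a second 24 h. Plaque was stained with 1% FD&C Red No. 3 and scored visually. The value is the lowest concentration giving no plaque while medium growth matched control.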

Pseudomonas aeruginosa [9] = test: Minimum antimicrobial inhibitory concentration against Pseudomonas aeruginosa MGH-2; type: functional; procedure, shortened: as §1
Pseudomonas aeruginosa [10] = test: Compound is evaluated for the antimicrobial minimum inhibitory concentration against Pseudomonas aeruginosa MGH-1; type: functional
Streptococcus mutans [11] = test: Compound is evaluated for minimum plaque inhibitory concentration using a standard test organism, Streptococcus mutans OMZ-61; type: functional
Procedure, shortened: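 S. mutans OMZ-61 in pH 7.0 beef extract–trypticase medium with 0.5% sucrose. Sterile ceramic hydroxylapatite plates got two 1-min soaks in 0.1–0.001% compound, each followed by 1-min air-drying, then a 5-min water rinse. Plates were put in inoculated medium at 37 °C anaerobically for 24 h. The cycle was repeated for a second 24 h. Plaque was stained with 1% FD&C Red No. 3. Value is the lowest concentration completely preventing plaque.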

Staphylococcus aureus [12] = test: Compound is evaluated for the antimicrobial minimum inhibitory concentration against Staphylococcus aureus (Smith); type: functional; procedure, shortened: as §1
Proteus mirabilis [13] = test: Compound is evaluated for the antimicrobial minimum inhibitory concentration against Proteus mirabilis MGH-1; type: functional; procedure, shortened: as §1
Streptococcus mutans [14] = test: Compound is evaluated for the effect of saliva upon the antiplaque activity at 0% of saliva and at 0.025 percentage of compound; + = Slight staining; type: functional, organism-based
Procedure, shortened: (§3)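 Hydroxylapatite plate antiplaque assay against S. mutans run for 48 h, with two 1-min exposures to aqueous compound per 24 h. Growth medium contained 0, 5 or 50% pooled human saliva (paraffin-stimulated, centrifuged, filtered, membrane-sterilized). Plaque was stained with FD&C Red No. 3 and graded none, slight or moderate. Staining potential was scored on plates run without inoculum and graded none or slight.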

Streptococcus mutans [15] = test: Compound is evaluated for the effect of saliva upon the staining potential at 0% of saliva and at 0.01 percentage of compound; + = Slight staining; type: functional, organism-based; procedure, shortened: as §3
Streptococcus mutans [16] = test: Compound is evaluated for the effect of saliva upon the antiplaque activity at 50% of saliva and at 0.025 percentage of compound; - = No plaque accumulation; type: functional, organism-based; procedure, shortened: as §3
Streptococcus mutans [17] = test: Compound is evaluated for the effect of saliva upon the antiplaque activity at 50% of saliva and at 0.05 percentage of compound; - = No staining; type: functional, organism-based; procedure, shortened: as §3
Streptococcus mutans [18] = test: Compound is evaluated for the effect of saliva upon the antiplaque activity at 0% of saliva and at 0.01 percentage of compound; - = No plaque accumulation; type: functional, organism-based; procedure, shortened: as §3
Streptococcus mutans [19] = test: Compound is evaluated for the effect of saliva upon the antiplaque activity at 50% of saliva and at 0.01 percentage of compound; type: functional, organism-based; procedure, shortened: as §3
Streptococcus mutans [20] = test: Compound is evaluated for the effect of saliva upon the antiplaque activity at 50% of saliva and at 0.01 percentage of compound; - = No staining; type: functional, organism-based; procedure, shortened: as §3
Streptococcus mutans [21] = test: Compound is evaluated for the effect of saliva upon the antiplaque activity at 50% of saliva and at 0.05 percentage of compound; - = No plaque accumulation; type: functional, organism-based; procedure, shortened: as §3
Streptococcus mutans [22] = test: Compound is evaluated for the effect of saliva upon the antiplaque activity at 0% of saliva and at 0.05 percentage of compound; - = No plaque accumulation; type: functional, organism-based; procedure, shortened: as §3
Streptococcus mutans [23] = test: Compound is evaluated for the effect of saliva upon the antiplaque activity at 0% of saliva and at 0.025 percentage of compound; - = No plaque accumulation; type: functional, organism-based; procedure, shortened: as §3
Streptococcus mutans [24] = test: Compound is evaluated for the growth inhibition of Streptococcus mutans OMZ-61; type: functional
Streptococcus mutans [25] = test: Compound is evaluated for the effect of saliva upon the antiplaque activity at 50% of saliva and at 0.025 percentage of compound; - = No staining; type: functional, organism-based; procedure, shortened: as §3
Streptococcus mutans [26] = test: Compound is evaluated for the effect of saliva upon the antiplaque activity at 0% of saliva and at 0.05 percentage of compound; + = Slight staining; type: functional, organism-based; procedure, shortened: as §3
Streptococcus mutans [27] = test: Compound is evaluated for the inhibition of plaque-forming enzyme of Streptococcus mutans OMZ-61; type: functional
Procedure, shortened: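 S. mutans OMZ-61 was grown anaerobically at 37 °C for 24 h in glucose medium. The cell-free filtrate, adjusted to pH 5.5, served as the dextran/levan sucrase source. Reactions contained 3 μmol 14C-sucrose in citrate phosphate buffer pH 5.5 with 4% EtOH and ran 2 h at 37 °C. MeOH-insoluble polysaccharide was counted by scintillation. Compounds were tested at 50, 160 and 500 μg base/mL, with lower levels if needed, and I50 was read graphically.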

Structure (SMILES)	MIC (Staphylococcus aureus [1])	MIC (Klebsiella pneumoniae)	MIC (Escherichia coli [2])	MIC (Proteus mirabilis [3])	MIC (Escherichia coli [4])	Stain index [5]	MIC (Escherichia coli [6])	Concentration (Streptococcus mutans [7])	Concentration (Actinomyces viscosus)	Concentration (Streptococcus mutans [8])	MIC (Pseudomonas aeruginosa [9])	also measured
Br.Br.CCCCCCCCCN=c1ccn(CCCCCCCCCCn2ccc(=NCCCCCCCCC)cc2)cc1	2 µg/mL	3.9 µg/mL	3.9 µg/mL	3.9 µg/mL	2 µg/mL	1	3.9 µg/mL	1.35 mM	2.7 mM	0.004%	3.9 µg/mL	–
Br.Br.CCCCCCCCN=c1ccn(CCCCCCCCCCCCCCn2ccc(=NCCCCCCCC)cc2)cc1	1 µg/mL	7.8 µg/mL	3.9 µg/mL	3.9 µg/mL	7.8 µg/mL	2	3.9 µg/mL	1.3 mM	2.6 mM	0.005%	3.9 µg/mL	–
Br.Br.N=c1ccn(CCCCn2ccc(=N)cc2)cc1	–	> 500 µg/mL	–	–	500 µg/mL	–	–	–	–	–	–	MIC (Pseudomonas aeruginosa [10]): > 500 µg/mL; Min plague Inhibitory (Streptococcus mutans [11]): >1%; MIC (Staphylococcus aureus [12]): 125 µg/mL; MIC (Proteus mirabilis [13]): > 500 µg/mL
Br.Br.CCCCCCCCCN=c1ccn(CCCCCCCCn2ccc(=NCCCCCCCCC)cc2)cc1	1 µg/mL	2 µg/mL	2 µg/mL	3.9 µg/mL	3.9 µg/mL	1	2 µg/mL	2.5 mM	2.5 mM	0.004%	7.8 µg/mL	–
CCCCCCCCCN=c1ccn(CCCCCCn2ccc(=NCCCCCCCCC)cc2)cc1.Cl.Cl	1 µg/mL	3.9 µg/mL	2 µg/mL	7.8 µg/mL	2 µg/mL	1	2 µg/mL	7.3 mM	7.3 mM	0.01%	15.6 µg/mL	–
Br.Br.CCCCCCCCN=c1ccn(CCCCCCCCCCCCn2ccc(=NCCCCCCCC)cc2)cc1	0.5 µg/mL	1 µg/mL	2 µg/mL	2 µg/mL	2 µg/mL	10	2 µg/mL	2.7 mM	1.35 mM	0.005%	2 µg/mL	–
Br.Br.CCCCCCCCCN=c1ccn(CCCCCCCn2ccc(=NCCCCCCCCC)cc2)cc1	0.5 µg/mL	2 µg/mL	2 µg/mL	3.9 µg/mL	1 µg/mL	1	2 µg/mL	2.86 mM	7.16 mM	0.004%	15.6 µg/mL	–
CCCCC(CC)CNC(=N)NC(=N)NCCCCCCNC(=N)NC(=N)NCC(CC)CCCC.Cl.Cl (stereo not given) [ALEXIDINE DIHYDROCHLORIDE]	0.5 µg/mL	3.9 µg/mL	1 µg/mL	31.3 µg/mL	2 µg/mL	–	1 µg/mL	–	–	0.005%	15.6 µg/mL	Staining potential (Streptococcus mutans [14]): No staining; Staining potential (Streptococcus mutans [15]): No staining; Plaque accum (Streptococcus mutans [16]): No plaque accumulation; Staining potential (Streptococcus mutans [17]): No staining; Plaque accum (Streptococcus mutans [18]): No plaque accumulation; Plaque accum (Streptococcus mutans [19]): No plaque accumulation; Staining potential (Streptococcus mutans [20]): No staining; Plaque accum (Streptococcus mutans [21]): No plaque accumulation; Plaque accum (Streptococcus mutans [22]): No plaque accumulation; Plaque accum (Streptococcus mutans [23]): No plaque accumulation; MIC (Streptococcus mutans [24]): 0.5 (ug of base) ml-1; Staining potential (Streptococcus mutans [25]): No staining; Staining potential (Streptococcus mutans [26]): No staining; I50 (Streptococcus mutans [27]): 156 (ug of base) ml-1
Br.Br.CCCCCCCCCN=c1ccn(CCCCCCCCCn2ccc(=NCCCCCCCCC)cc2)cc1	2 µg/mL	3.9 µg/mL	2 µg/mL	3.9 µg/mL	2 µg/mL	1	3.9 µg/mL	1.37 mM	1.37 mM	0.004%	3.9 µg/mL	–
Br.Br.N=c1ccn(CCCCCCn2ccc(=N)cc2)cc1	–	> 500 µg/mL	–	–	500 µg/mL	–	–	–	–	–	–	MIC (Pseudomonas aeruginosa [10]): > 500 µg/mL; Min plague Inhibitory (Streptococcus mutans [11]): >1%; MIC (Staphylococcus aureus [12]): 250 µg/mL; MIC (Proteus mirabilis [13]): > 500 µg/mL
CCCCCCCN=c1ccn(CCCCCCCCCCn2ccc(=NCCCCCCC)cc2)cc1.Cl.Cl	0.2 µg/mL	1 µg/mL	0.5 µg/mL	7.8 µg/mL	0.5 µg/mL	10	1 µg/mL	0.73 mM	1.46 mM	0.004%	7.8 µg/mL	–
CCCCCCCN=c1ccn(CCCCCCCCCCCCn2ccc(=NCCCCCCC)cc2)cc1.Cl.Cl	0.2 µg/mL	2 µg/mL	0.5 µg/mL	2 µg/mL	0.5 µg/mL	10	1 µg/mL	2.81 mM	2.81 mM	0.003%	3.9 µg/mL	–
CCCCCCN=c1ccn(CCCCCCCCCCCCCCn2ccc(=NCCCCCC)cc2)cc1.Cl.Cl	0.5 µg/mL	1 µg/mL	0.5 µg/mL	3.9 µg/mL	1 µg/mL	1	0.5 µg/mL	1.4 mM	2.8 mM	0.004%	3.9 µg/mL	–
CCCCCCCCN=c1ccn(CCCCCCCCn2ccc(=NCCCCCCCC)cc2)cc1.Cl.Cl	0.2 µg/mL	1 µg/mL	0.5 µg/mL	3.9 µg/mL	1 µg/mL	10	1 µg/mL	8.8 mM	0.88 mM	0.005%	7.8 µg/mL	–
